Published values from different studies.
Lines come from different studies, so protocols differ.
Cell line: A-375
Observed: cell growth or viability

SMILES	technique	time	quantity	result
CNC(=O)c1cc(Oc2ccc(NC(=O)Nc3ccc(Cl)c(C(F)(F)F)c3)cc2)ccn1	–	–	EC50	4 µM
O=C(O)/C=C/c1ccc(O)c(O)c1	MTT	–	IC50	4.8 µM
COc1cc(C(=O)c2csc(-c3ccccc3)n2)cc(OC)c1OC	SRB	96 h	IC50	0.028 µM
CC(=O)c1ccc(N=Nc2c(C(=O)O)cc(O)c(O)c2O)cc1	MTT	–	IC50	12.9 µM
CNc1nc2ccccc2n2c(-c3cccc(OC)c3)cnc12	neutral red	96 h	IC50	0.23 µM
Cn1nccc1Nc1nccc(-c2cc3c(s2)C(C)(C)N(CCN2CCOCC2)C3=O)n1	resazurin	96 h	IC50	0.35 µM
COc1cc(Nc2nccc(-c3cnn4nc(OC)ccc34)n2)cc(C(F)(F)F)c1	ATP luminescence	–	IC50	0.097 µM
CN(C)CCOc1ccc(-c2nc(-c3ccncc3)c(-c3ccc4c(c3)CC/C4=N\O)[nH]2)cc1	–	–	EC50	0.03 µM
Cn1nccc1Nc1nccc(-c2ccn([C@H](CO)c3ccc(Cl)c(F)c3)c(=O)c2)n1	resazurin	96 h	IC50	0.13 µM
O=C(O)c1cc(O)c(O)c(O)c1	MTT	–	IC50	18.7 µM
CC(C)C[C@H](NC(=O)[C@H](Cc1ccccc1)NC(=O)c1cnccn1)B(O)O	ATP luminescence	–	IC50	0.011 µM
